The structures appear in SMILES notation. pIC50: −log10 of the molar value. Values after ≈ are worked out from the molar mass of the structure shown. Active and inactive are the calls of the source.

Test [1] in a line: Inhibition of chymotrypsin.
Test [2] can be described thus: Inhibition of Staphylococcus aureus MurA. A digest of the protocol:
(§1)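 Poly(His)-tagged MurA from E. coli BL21 Star (DE3) (0.1 mM IPTG, 18 °C, 24 h), purified by Co2+ affinity and gel filtration. At 25 °C, a 2-fold inhibitor series went to 33.3 µg/mL enzyme preincubated 10 min in 50 mM Tris-HCl pH 7.8 with UDP-GlcNAc. PEP started a 30 min reaction. Phosphate was read by malachite green-molybdate at A660 against standards. Means of four experiments ± SD.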

A short description of test [3]: Inhibition of Staphylococcus aureus MurZ. A digest of the protocol: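 Poly(His)-tagged MurZ was expressed in E. coli BL21 Star (DE3) by autoinduction and purified by Co2+ affinity and gel filtration. At 25 °C, a 2-fold inhibitor series was added to enzyme preincubated 10 min in 50 mM Tris-HCl pH 7.8 with UDP-GlcNAc. PEP started a 30 min reaction. Released phosphate was read by malachite green-molybdate at A660 against phosphate standards. Means of three experiments ± SD.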

Test [4] in a line: Antibacterial activity against Staphylococcus aureus SH1000. The test is classed as functional.
Test [5] concerns UDP-N-acetylglucosamine 1-carboxyvinyltransferase (Escherichia coli K-12), P0A749 [C115D]. Kind of test: Inhibition of Escherichia coli MurA C115D mutant. The essentials: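 Purified E. coli MurA C115D mutant protein was tested with inhibitor at up to 120 µM.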
UDP-N-acetylglucosamine 1-carboxyvinyltransferase (Escherichia coli K-12), P0A749 [C115D], sequence (P0A749 whole entry C115D): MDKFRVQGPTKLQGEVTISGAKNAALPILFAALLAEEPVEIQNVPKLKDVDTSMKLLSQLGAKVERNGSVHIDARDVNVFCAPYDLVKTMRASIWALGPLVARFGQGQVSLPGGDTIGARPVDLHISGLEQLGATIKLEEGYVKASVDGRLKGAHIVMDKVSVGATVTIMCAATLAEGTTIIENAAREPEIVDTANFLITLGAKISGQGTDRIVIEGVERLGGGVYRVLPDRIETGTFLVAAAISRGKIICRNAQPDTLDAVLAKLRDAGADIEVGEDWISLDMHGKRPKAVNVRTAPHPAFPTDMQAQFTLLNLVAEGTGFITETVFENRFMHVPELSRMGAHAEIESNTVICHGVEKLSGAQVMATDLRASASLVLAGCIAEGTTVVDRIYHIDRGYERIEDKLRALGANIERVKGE
Test [6] in a line: Inhibition of MDH.
Test [7] in a line: Inhibition of Escherichia coli MurA. The essentials: as §1
The nature of test [8]: Antibacterial activity against Escherichia coli JM109. The test is classed as functional.

As for `CN1CCN(C2CCc3ccccc3C2=O)CC1.Cl.Cl` (stereo not given), the outcome in test [1], in test [5] and in test [6] was inactive. Also, the pIC50 (commonly −log10 of the IC50, conventionally taken in molar units) was 4.92 in test [2], 4.64 in test [3] and 5.07 in test [7]. For the same compound, the MIC – broadly, the smallest concentration in the dilution series that meets the test's criterion for growth inhibition – in test [4] was 64 µg/mL; in test [8] it was 128 µg/mL.
Consider `Cl.Cl.OCCN1CCN(C2CCc3ccccc3C2)CC1` (stereo not given), for which the pIC50 in test [2], in test [3] and in test [7] was under 3.92 in each case. The MIC in test [4] and in test [8] was over 256 µg/mL in each case.
As for `O=C1c2ccccc2CCC1C1CCCCC1` (stereo not given), the pIC50 in test [2], in test [3] and in test [7] was under 3.92 each time. Further, the MIC in test [4] and in test [8] was over 256 µg/mL throughout.
For the compound `C[C@@H]1O[C@@H]1P(=O)(O)O` [FOSFOMYCIN], the figures for the negative-log IC50 (pIC50) in test [2], in test [3] and in test [7] were 5.87, 5.86 and 6.34, respectively. The minimal inhibitory concentration (MIC) in test [4] is 16 µg/mL (≈ 116 µM); in test [8] it was 8 µg/mL (≈ 57.9 µM).
Regarding `Cl.Cl.O=C1c2ccccc2CCC1N1CCN(CCO)CC1` (stereo not given), the outcome in test [1] and in test [6] was inactive. In addition, the pIC50 was 4.90 in test [2], 4.79 in test [3] and 4.65 in test [7]. Moreover, the results for the minimal inhibitory concentration (MIC) in test [4] and in test [8] were 8 µg/mL and 128 µg/mL, respectively.
For `COc1cc2c(cc1OC)C(=O)C(N1CCN(CCO)CC1)CC2.Cl.Cl` (stereo not given), the outcome in test [1], in test [5] and in test [6] was inactive. The pIC50 in test [2] is 4.76; in test [3], 4.73; in test [7], 5.50. Besides, the minimum inhibitory concentration (MIC) was determined as 128 µg/mL in test [4] and 256 µg/mL in test [8].
Regarding `COc1cc2c(cc1OC)C(=O)C(N1CCN(Cc3ccccc3)CC1)CC2` (stereo not given), the outcome in test [1] and in test [6] was inactive. In addition, the values for the pIC50 in test [2], in test [3] and in test [7] were 4.54, 4.54 and 4.65, respectively. Besides, the values for the minimal inhibitory concentration (MIC) in test [4] and in test [8] were 64 µg/mL (≈ 168 µM) and over 256 µg/mL, respectively.
In the case of `Cl.Cl.OCCN1CCN([C@@H]2CCc3ccccc3[C@H]2O)CC1`, the negative-log IC50 (pIC50) in test [2], in test [3] and in test [7] was under 3.92 in each case. Moreover, the minimal inhibitory concentration (MIC) in test [4] and in test [8] was over 256 µg/mL in each case.

(Values after ChEMBL document CHEMBL1141516, “2-Aminotetralones: novel inhibitors of MurA and MurZ” (Bioorg Med Chem Lett, 2008).)
